Source: ChEMBL document CHEMBL3877264, “Quinolidene-rhodanine conjugates: Facile synthesis and biological evaluation” (Eur J Med Chem, 2017)
In brackets after ≈: the same amount, converted by molar mass.

Key:
Type in all cases: functional
Pseudomonas fluorescens [1] = assay: Growth inhibition of Pseudomonas fluorescens NCIM 2036 at 10 ug/ml measured after 8 hrs relative to control; conditions: NCIM 2036, 8 h, read-out: GI
Procedure, shortened: (§1)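 Bacteria grown in LB at 37 °C and 180 rpm to OD 1. Compounds added to wells, then 0.1% inoculum of 1 OD culture (620 nm). Growth read as OD at 620 nm after 8 h for gram-negative and after 12 h for gram-positive strains.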

Bacillus subtilis [2] = assay: Growth inhibition of Bacillus subtilis NCIM 2079 at 30 ug/ml measured after 12 hrs relative to control; conditions: NCIM 2079, 12 h, read-out: GI; procedure, shortened: as §1
Candida albicans = assay: Antifungal activity against Candida albicans NCIM 3471 by standard agar method
Procedure, shortened: (§2)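 MICs determined by standard agar method; DMSO as solvent control.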

[3] = test system: Mycobacterium tuberculosis; assay: Growth inhibition of Mycobacterium tuberculosis H37Ra ATCC 25177 at dormant stage measured after 12 days by XTT dye based two fold dilution method; conditions: H37Ra ATCC 25177, 288 h
Procedure, shortened: (§3)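 MTB H37Ra was grown in Dubos medium, then exposed in Mycobacterium pheli minimal medium (pH 6.6) to compounds dissolved in DMSO. The assay ended on day 8 (active) or day 12 (dormant). Viable cells were measured by XTT reduction menadione assay at 470 nm, blank-corrected, relative to vehicle control. Triplicates were expressed as mean ± SD. MIC came from dose-response curves.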

[4] = test system: Mycobacterium tuberculosis; assay: Growth inhibition of Mycobacterium tuberculosis H37Ra ATCC 25177 at active stage measured after 8 days by XTT dye based two fold dilution method; conditions: H37Ra ATCC 25177, 192 h; procedure, shortened: as §3
Staphylococcus aureus [5] = assay: Growth inhibition of Staphylococcus aureus NCIM 2010 at 30 ug/ml measured after 12 hrs relative to control; conditions: NCIM 2010, 12 h, read-out: GI; procedure, shortened: as §1
[6] = test system: Mycobacterium tuberculosis; assay: Growth inhibition of Mycobacterium bovis BCG ATCC 35743 at dormant stage at 10 ug/ml measured after 12 days by nitrate reductase dye based two fold dilution method relative to control; conditions: BCG str. ATCC 35743, 288 h, read-out: GI
Procedure, shortened: (§4)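 M. bovis BCG was grown in Dubos medium and assayed in Mycobacterium pheli minimal medium (pH 6.6), with compounds from DMSO stocks. Incubation lasted 8 days for active and 12 days for dormant cultures. Viability was read by nitrate reductase at 540 nm against cell-free blanks, with vehicle set as 100% growth. Primary screen was at 30, 10 and 3 µg/ml, in triplicate, mean ± SD. MIC was taken from dose-response curves.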

[7] = Antifungal activity against Fusarium oxysporum NCIM 1332 by standard agar method; procedure, shortened: as §2
[8] = Antifungal activity against Cryptococcus neoformans NCIM 576 by standard agar method; procedure, shortened: as §2
[9] = test system: Mycobacterium tuberculosis; assay: Growth inhibition of Mycobacterium bovis BCG ATCC 35743 at active stage measured after 8 days by nitrate reductase dye based two fold dilution method; conditions: BCG str. ATCC 35743, 192 h; procedure, shortened: as §4
Staphylococcus aureus [10] = assay: Antibacterial activity against of Staphylococcus aureus NCIM 2010 measured after 12 hrs; conditions: NCIM 2010, 12 h; procedure, shortened: as §1
Bacillus subtilis [11] = assay: Growth inhibition of Bacillus subtilis NCIM 2079 at 10 ug/ml measured after 12 hrs relative to control; conditions: NCIM 2079, 12 h, read-out: GI; procedure, shortened: as §1
Aspergillus flavus = assay: Antifungal activity against Aspergillus flavus NCIM 539 by standard agar method; procedure, shortened: as §2
Escherichia coli [12] = assay: Growth inhibition of Escherichia coli NCIM 2688 at 3 ug/ml measured after 8 hrs relative to control; conditions: NCIM 2688, 8 h, read-out: GI; procedure, shortened: as §1
[13] = test system: Mycobacterium tuberculosis; assay: Growth inhibition of Mycobacterium bovis BCG ATCC 35743 at dormant stage measured after 12 days by nitrate reductase dye based two fold dilution method; conditions: BCG str. ATCC 35743, 288 h; procedure, shortened: as §4
Escherichia coli [14] = assay: Growth inhibition of Escherichia coli NCIM 2688 at 10 ug/ml measured after 8 hrs relative to control; conditions: NCIM 2688, 8 h, read-out: GI; procedure, shortened: as §1
[15] = test system: Mycobacterium tuberculosis; assay: Growth inhibition of Mycobacterium bovis BCG ATCC 35743 at dormant stage at 30 ug/ml measured after 12 days by nitrate reductase dye based two fold dilution method relative to control; conditions: BCG str. ATCC 35743, 288 h, read-out: GI; procedure, shortened: as §4
Escherichia coli [16] = assay: Growth inhibition of Escherichia coli NCIM 2688 at 30 ug/ml measured after 8 hrs relative to control; conditions: NCIM 2688, 8 h, read-out: GI; procedure, shortened: as §1
Staphylococcus aureus [17] = assay: Growth inhibition of Staphylococcus aureus NCIM 2010 at 3 ug/ml measured after 12 hrs relative to control; conditions: NCIM 2010, 12 h, read-out: GI; procedure, shortened: as §1
Pseudomonas fluorescens [18] = assay: Growth inhibition of Pseudomonas fluorescens NCIM 2036 at 3 ug/ml measured after 8 hrs relative to control; conditions: NCIM 2036, 8 h, read-out: GI; procedure, shortened: as §1
Pseudomonas fluorescens [19] = assay: Growth inhibition of Pseudomonas fluorescens NCIM 2036 at 30 ug/ml measured after 8 hrs relative to control; conditions: NCIM 2036, 8 h, read-out: GI; procedure, shortened: as §1
Bacillus subtilis [20] = assay: Antibacterial activity against Bacillus subtilis NCIM 2079 measured after 12 hrs; conditions: NCIM 2079, 12 h; procedure, shortened: as §1
Pseudomonas fluorescens [21] = assay: Antibacterial activity against Pseudomonas fluorescens NCIM 2036 measured after 8 hrs; conditions: NCIM 2036, 8 h; procedure, shortened: as §1
Staphylococcus aureus [22] = assay: Growth inhibition of Staphylococcus aureus NCIM 2010 at 10 ug/ml measured after 12 hrs relative to control; conditions: NCIM 2010, 12 h, read-out: GI; procedure, shortened: as §1
Aspergillus niger = assay: Antifungal activity against Aspergillus niger NCIM 1196 by standard agar method; procedure, shortened: as §2
[23] = test system: Mycobacterium tuberculosis; assay: Growth inhibition of Mycobacterium bovis BCG ATCC 35743 at dormant stage at 3 ug/ml measured after 12 days by nitrate reductase dye based two fold dilution method relative to control; conditions: BCG str. ATCC 35743, 288 h, read-out: GI; procedure, shortened: as §4
Escherichia coli [24] = assay: Antibacterial activity against Escherichia coli NCIM 2688 measured after 8 hrs; conditions: NCIM 2688, 8 h; procedure, shortened: as §1
Bacillus subtilis [25] = assay: Growth inhibition of Bacillus subtilis NCIM 2079 at 3 ug/ml measured after 12 hrs relative to control; conditions: NCIM 2079, 12 h, read-out: GI; procedure, shortened: as §1

SMILES	inhibition of growth at 10 µg/mL (Pseudomonas fluorescens [1])	inhibition of growth at 30 µg/mL (Bacillus subtilis [2])	MIC (Candida albicans)	IC50 [3]	IC90 [3]	IC50 [4]	IC90 [4]	inhibition of growth at 30 µg/mL (Staphylococcus aureus [5])	inhibition of growth at 10 µg/mL [6]	MIC [7]	MIC [8]	IC50 [9]	IC90 [9]	MIC (Staphylococcus aureus [10])	inhibition of growth at 10 µg/mL (Bacillus subtilis [11])	MIC (Aspergillus flavus)	inhibition of growth at 3 µg/mL (Escherichia coli [12])	IC50 [13]	IC90 [13]	inhibition of growth at 10 µg/mL (Escherichia coli [14])	other results
COc1ccc2cc(/C=C3\SC(=S)N(CC(=O)O)C3=O)c(Cl)nc2c1	-54.3%	6.8%	50 µg/mL (≈ 127 µM)	> 30 µg/mL	> 30 µg/mL	> 30 µg/mL	> 30 µg/mL	-17.7%	33%	75 µg/mL (≈ 190 µM)	100 µg/mL (≈ 253 µM)	> 30 µg/mL	> 30 µg/mL	> 30 µg/mL	-0.0845%	125 µg/mL (≈ 317 µM)	2.49%	> 30 µg/mL	> 30 µg/mL	7.54%	inhibition of growth at 30 µg/mL [15]: 0.66%; inhibition of growth at 30 µg/mL (Escherichia coli [16]): -17.9%; inhibition of growth at 3 µg/mL (Staphylococcus aureus [17]): -13.7%; inhibition of growth at 3 µg/mL (Pseudomonas fluorescens [18]): 4.92%; inhibition of growth at 30 µg/mL (Pseudomonas fluorescens [19]): 10.3%; MIC (Bacillus subtilis [20]): > 30 µg/mL; MIC (Pseudomonas fluorescens [21]): > 30 µg/mL; inhibition of growth at 10 µg/mL (Staphylococcus aureus [22]): -11.3%; MIC (Aspergillus niger): 150 µg/mL (≈ 380 µM); inhibition of growth at 3 µg/mL [23]: -1.36%; MIC (Escherichia coli [24]): > 30 µg/mL; inhibition of growth at 3 µg/mL (Bacillus subtilis [25]): 2.79%
Cc1ccc2cc(/C=C3\SC(=S)N(CCC(=O)O)C3=O)c(Cl)nc2c1	17.1%	-7.94%	25 µg/mL (≈ 63.6 µM)	> 30 µg/mL	> 30 µg/mL	> 30 µg/mL	> 30 µg/mL	-15%	7.51%	100 µg/mL (≈ 255 µM)	150 µg/mL (≈ 382 µM)	> 30 µg/mL	> 30 µg/mL	> 30 µg/mL	-5.45%	150 µg/mL (≈ 382 µM)	18.5%	> 30 µg/mL	> 30 µg/mL	28.8%	inhibition of growth at 30 µg/mL [15]: -9.18%; inhibition of growth at 30 µg/mL (Escherichia coli [16]): 10.3%; inhibition of growth at 3 µg/mL (Staphylococcus aureus [17]): -6.25%; inhibition of growth at 3 µg/mL (Pseudomonas fluorescens [18]): 5.88%; inhibition of growth at 30 µg/mL (Pseudomonas fluorescens [19]): 6.75%; MIC (Bacillus subtilis [20]): > 30 µg/mL; MIC (Pseudomonas fluorescens [21]): > 30 µg/mL; inhibition of growth at 10 µg/mL (Staphylococcus aureus [22]): -17.8%; MIC (Aspergillus niger): 150 µg/mL (≈ 382 µM); inhibition of growth at 3 µg/mL [23]: 19.1%; MIC (Escherichia coli [24]): > 30 µg/mL; inhibition of growth at 3 µg/mL (Bacillus subtilis [25]): -6.11%
O=C1NC(=S)S/C1=C\c1cc2ccccc2nc1Cl	-9.65%	0.707%	150 µg/mL (≈ 489 µM)	> 30 µg/mL	> 30 µg/mL	> 30 µg/mL	> 30 µg/mL	-28.2%	-22.1%	100 µg/mL (≈ 326 µM)	50 µg/mL (≈ 163 µM)	> 30 µg/mL	> 30 µg/mL	> 30 µg/mL	0.915%	150 µg/mL (≈ 489 µM)	-40.6%	> 30 µg/mL	> 30 µg/mL	-14.7%	inhibition of growth at 30 µg/mL [15]: -43.1%; inhibition of growth at 30 µg/mL (Escherichia coli [16]): -28.5%; inhibition of growth at 3 µg/mL (Staphylococcus aureus [17]): -15.7%; inhibition of growth at 3 µg/mL (Pseudomonas fluorescens [18]): -17.5%; inhibition of growth at 30 µg/mL (Pseudomonas fluorescens [19]): 5.4%; MIC (Bacillus subtilis [20]): > 30 µg/mL; MIC (Pseudomonas fluorescens [21]): > 30 µg/mL; inhibition of growth at 10 µg/mL (Staphylococcus aureus [22]): -21.3%; MIC (Aspergillus niger): 100 µg/mL (≈ 326 µM); inhibition of growth at 3 µg/mL [23]: -80.1%; MIC (Escherichia coli [24]): > 30 µg/mL; inhibition of growth at 3 µg/mL (Bacillus subtilis [25]): 7.53%
Cc1ccc2nc(Cl)c(/C=C3\SC(=S)N(CCC(=O)O)C3=O)cc2c1	1.64%	-31.1%	50 µg/mL (≈ 127 µM)	> 30 µg/mL	> 30 µg/mL	> 30 µg/mL	> 30 µg/mL	-19.6%	-7.25%	100 µg/mL (≈ 255 µM)	175 µg/mL (≈ 445 µM)	> 30 µg/mL	> 30 µg/mL	> 30 µg/mL	-25.6%	150 µg/mL (≈ 382 µM)	-37.5%	> 30 µg/mL	> 30 µg/mL	-47.6%	inhibition of growth at 30 µg/mL [15]: -14.8%; inhibition of growth at 30 µg/mL (Escherichia coli [16]): -49%; inhibition of growth at 3 µg/mL (Staphylococcus aureus [17]): -9.82%; inhibition of growth at 3 µg/mL (Pseudomonas fluorescens [18]): 5.35%; inhibition of growth at 30 µg/mL (Pseudomonas fluorescens [19]): -6.24%; MIC (Bacillus subtilis [20]): > 30 µg/mL; MIC (Pseudomonas fluorescens [21]): > 30 µg/mL; inhibition of growth at 10 µg/mL (Staphylococcus aureus [22]): -13.6%; MIC (Aspergillus niger): 100 µg/mL (≈ 255 µM); inhibition of growth at 3 µg/mL [23]: -7.58%; MIC (Escherichia coli [24]): > 30 µg/mL; inhibition of growth at 3 µg/mL (Bacillus subtilis [25]): -20.6%
